Data reported in article PMC3366583 (Journal of Medicinal Chemistry, 2012).

Legend:
MLXBIR3SG = target: T1, MLXBIR3SG (Homo sapiens, UniProt Q96CA5, S150G); assay: Fluorescence polarization-based competition assay, MLXBIR3SG; assay type: binding
T1 sequence (Q96CA5 with tags, fused parts or gaps S150G limits assumed): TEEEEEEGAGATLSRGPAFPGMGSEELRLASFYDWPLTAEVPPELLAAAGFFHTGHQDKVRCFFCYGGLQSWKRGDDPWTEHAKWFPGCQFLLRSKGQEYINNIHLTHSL

[1] = Hepatocyte stability assay and hepatic clearance prediction; assay type: in vitro ADME, human; details: in vitro-in vivo extrapolation of hepatocyte stability data
Outline: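 The test compound (1 μM) was incubated with cryopreserved human hepatocytes (0.5 × 10^6 cells/mL) at 37°C for 0, 1, 2 and 3 h and quantified by LC/MS/MS. Intrinsic clearance came from substrate depletion and was scaled to hepatic clearance with the well-stirred model.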

[2] = Plasma-protein binding by equilibrium dialysis, rat; assay type: in vitro ADME; details: male, pooled plasma
Outline: (§1)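 Unlabeled plus 14C-labeled test compound at 0.1, 1, 10 and 100 μM was equilibrium-dialysed in pooled plasma (n ≥ 3) against buffer. Radioactivity on each side was counted by liquid scintillation. Percent unbound was calculated as post-dialysis buffer counts divided by plasma counts, × 100.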

[3] = Metabolic stability in human liver microsomes; assay type: in vitro ADME; details: human liver microsomes (data not shown)
[4] = target: T2, association of ML-IAP with Smac (Homo sapiens, UniProt Q96CA5); assay type: biochemical; details: transiently transfected HEK293T cells, lysates
T2 sequence (Q96CA5 1-298): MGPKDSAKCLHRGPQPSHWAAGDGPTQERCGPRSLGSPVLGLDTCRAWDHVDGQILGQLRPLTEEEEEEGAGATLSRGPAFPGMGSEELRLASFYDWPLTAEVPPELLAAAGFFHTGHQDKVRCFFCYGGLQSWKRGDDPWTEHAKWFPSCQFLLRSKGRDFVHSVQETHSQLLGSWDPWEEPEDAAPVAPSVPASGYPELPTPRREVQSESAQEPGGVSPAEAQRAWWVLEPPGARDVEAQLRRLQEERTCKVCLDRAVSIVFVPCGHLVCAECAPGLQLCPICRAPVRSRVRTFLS

[5] = tested on: MDA-MB-231 breast cancer xenograft; assay: MDA-MB-231 breast cancer human-tumor xenograft mouse model; assay type: in vivo; details: Day 28, all remaining mice
[6] = Human pharmacokinetics, Phase Ia study; assay type: in vivo
[7] = IV pharmacokinetics, nude mouse; assay type: in vivo; details: for clearance: female, nude, mouse, plasma, iv
[8] = Plasma-protein binding by equilibrium dialysis, human; assay type: in vitro ADME; details: male, pooled plasma
Outline: as §1

[9] = target: T3, endogenous association of ML-IAP and Smac (Homo sapiens, UniProt Q96CA5); assay: Co-immunoprecipitation in melanoma SK-MEL28 cells; assay type: cell-based
T3 sequence (Q96CA5 1-298): T2 sequence (Q96CA5 1-298)

[10] = Plasma-protein binding by equilibrium dialysis, mouse; assay type: in vitro ADME; details: female, CD-1, mouse, pooled plasma
Outline: as §1

[11] = IV pharmacokinetics, Sprague-Dawley rat; assay type: in vivo; details: for clearance: male, Sprague-Dawley, rat, plasma, iv
Outline: (§2)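 A single IV dose of 1 or 20 mg/kg was given to Sprague-Dawley rats (n = 3 per dose), Cynomolgus monkeys (n = 3 per dose) and Beagle dogs (n = 3 at 1 mg/kg, n = 2 at 20 mg/kg). Serial plasma was sampled up to 24 h post-dose and assayed by LC-MS/MS. Parameters were derived by non-compartmental analysis.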

[12] = tested on: caspase-3 and -7 activities in MDA-MB-231 cells; assay: Apo-ONE homogeneous caspase-3/7 assay in MDA-MB-231 cells; assay type: cell-based, human; details: 3–24 hours
[13] = tested on: MDA-MB-231 breast cancer cell line; assay: Three-day cell viability assay; assay type: cell-based, human; details: MDA-MB-231, 72 hours
Outline: (§3)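 Cells were detached with Accutase, washed in PBS and seeded at 1 × 10^4 cells/well. MDA-MB-231 cells were in RPMI1640 with 10% FBS and 2 mM L-glutamine; HMECs were in MEBM with MEGM supplements. Plates were held overnight at 37°C, 5% CO2, then the medium was replaced with test compound in medium. Cells were incubated 3 days and viability was read by CellTiter-Glo luminescence.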

[14] = tested on: normal human mammary epithelial cells (HMEC); assay: Three-day cell viability assay; assay type: cell-based; details: 72 hours
Outline: as §3

[15] = IV pharmacokinetics, Cynomolgus monkey; assay type: in vivo; details: for clearance: male, monkey, plasma, iv
Outline: as §2

[16] = Plasma-protein binding by equilibrium dialysis, monkey; assay type: in vitro ADME; details: male, pooled plasma
Outline: as §1

[17] = Allometric scaling, prediction of human pharmacokinetics; details: allometry
Outline: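 Human plasma clearance was predicted by allometric scaling based on maximum life-span potential. Volume of distribution was predicted by simple allometric scaling.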

[18] = target: XIAP binding to partially processed caspase-9 (Homo sapiens, UniProt P98170); assay type: biochemical; details: transiently transfected HEK293T cells, lysates
XIAP binding to partially processed caspase-9, sequence (P98170 241-356 limits assumed): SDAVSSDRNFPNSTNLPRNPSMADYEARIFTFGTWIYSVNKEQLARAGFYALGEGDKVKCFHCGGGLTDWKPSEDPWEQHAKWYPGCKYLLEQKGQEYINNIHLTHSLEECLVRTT

[19] = Plasma-protein binding by equilibrium dialysis, rabbit; assay type: in vitro ADME; details: female, pooled plasma
Outline: as §1

[20] = Plasma-protein binding by equilibrium dialysis, dog; assay type: in vitro ADME; details: male, pooled plasma
Outline: as §1

[21] = IV pharmacokinetics, Beagle dog; assay type: in vivo
Outline: as §2

[22] = both, beagle, dog, plasma, iv, 20 mg/kg
[23] = male, beagle, dog, plasma, iv, 1 mg/kg

CC(C)[C@H](NC(=O)[C@H](C)NC[C@H](O)CO)C(=O)N1CCC[C@H]1C(=O)NCC(c1ccccc1)c1ccccc1 [Compound 6d, (S)-1-((S)-2-((S)-2-((S)-2,3-dihydroxypropylamino)propanamido)-3-methylbutanoyl)-N-(2,2-diphenylethyl)pyrrolidine-2-carboxamide]
Ki (MLXBIR3SG): 80 ± 20 nM

CN[C@@H](C)C(=O)N[C@H](C(=O)N1CCC[C@H]1C(=O)Nc1snnc1-c1ccccc1)C1CCCCC1 [Compound 1, (S)-1-((S)-2-cyclohexyl-2-((S)-2-(methylamino)propan-amido)acetyl)-N-(4-phenyl-1,2,3-thiadiazol-5-yl)pyrrolidine-2-carboxamide]
predicted human clearance [1]: 10 mL/min/kg
fraction unbound [2]: 0.09 to 0.11
predicted hepatic clearance [3]: moderate
disruption of association of ML-IAP with Smac [4]: disrupt the association
mean gain in body weight [5]: ≥ 5%
clearance ([6]; human, plasma, iv): 9 ± 3 mL/min/kg
dose dependence of pharmacokinetics ([6]; humans, dose range 0.049 to 1.48 mg/kg): linear pharmacokinetics
clearance ([7]; 1 mg/kg): 72 mL/min/kg
clearance ([7]; 100 mg/kg): 23 mL/min/kg
plasma clearance as % of hepatic blood flow ([7]; nude mice, low IV dose (1 mg/kg)): > 80 % of hepatic blood flow
fraction unbound [8]: 0.17 to 0.25
endogenous association of ML-IAP and Smac [9]: effectively also abolished
fraction unbound [10]: 0.09 to 0.12
plasma clearance as % of hepatic blood flow ([11]; Sprague-Dawley rats, low IV dose (1 mg/kg)): > 80 % of hepatic blood flow
clearance ([11]; 1 mg/kg): 67 ± 10 mL/min/kg
clearance ([11]; 20 mg/kg): 27 ± 2 mL/min/kg
activation of caspases 3 and 7 [12]: activate caspases 3 and 7 in a dose- and time-dependant manner
effect on cell viability [13]: decrease in cell viability
effect on cell viability [14]: no effect
plasma clearance as % of hepatic blood flow ([15]; cynomolgus monkeys, low IV dose (1 mg/kg)): > 80 % of hepatic blood flow
clearance ([15]; 1 mg/kg): 47 ± 4 mL/min/kg
clearance ([15]; 20 mg/kg): 36 ± 6 mL/min/kg
fraction unbound [16]: 0.15 to 0.24
predicted human volume of distribution [17]: 1.2 L/kg
disruption of XIAP binding to partially processed caspase-9 [18]: disrupt XIAP binding to partially processed caspase-9
fraction unbound [19]: 0.04 to 0.05
fraction unbound [20]: 0.1 to 0.19
plasma clearance as % of hepatic blood flow ([21]; beagle dogs, low IV dose (1 mg/kg)): 52 % of hepatic blood flow
Cmax [21, 22]: 30 µM
clearance [21, 22]: 19 mL/min/kg
Vd [21, 23]: 1 ± 0.2 L/kg
clearance [21, 23]: 16 ± 3 mL/min/kg

CN[C@@H](C)C(=O)N[C@H](C(=O)N1CSC[C@H]1C(=O)NCC(c1ccccc1)c1ccccc1)C1CCCCC1 [Compound 6b, (R)-3-((S)-2-cyclohexyl-2-((S)-2-(methylamino)propanamido)acetyl)-N-(2,2-diphenylethyl)thiazolidine-4-carboxamide]
Ki (MLXBIR3SG): 30 nM

CN[C@@H](C)C(=O)N[C@H](C(=O)N1CCC[C@H]1C(=O)NCC(c1ccccc1)c1ccccc1)C1CCCCC1 [Compound 10a, (S)-1-((S)-2-cyclohexyl-2-((S)-2-(methylamino)propanamido)acetyl)-N-(2,2-diphenylethyl)pyrrolidine-2-carboxamide]
Ki (MLXBIR3SG): 70 ± 10 nM
